According to ChEMBL document CHEMBL4024708, “Recent synthetic and medicinal perspectives of dihydropyrimidinones: A review” (Eur J Med Chem, 2017):
In brackets after ≈: the same amount, converted by molar mass.

Tests used:
Rattus norvegicus = test: Anti-inflammatory activity in rat assessed as inhibition of carrageenan-induced hind paw edema at 10 mg/kg, po pretreated for 1 hr followed by carrageenan challenge measured after 3 hrs by plethysmometer relative to control; assay type: functional
Outline: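 Albino rats; carrageenan-induced paw edema test after Winter et al., with diclofenac sodium as reference standard. Percentage reduction in inflammation recorded 3 h after carrageenan, relative to carrageenan-only animals.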

[1] = Half-life in Beagle dog at 0.5 mg/kg, iv by LC-MS analysis; assay type: ADME, organism-based, Canis lupus familiaris; conditions: in vivo
[2] = target: T1, Alpha-1A adrenergic receptor (Homo sapiens, UniProt P35348); test: Displacement of [125I]L-762,459 from recombinant human alpha1a adrenergic receptor expressed in mammalian cells measured after 1 hr; assay type: cell-based
T1 sequence (P35348 whole entry): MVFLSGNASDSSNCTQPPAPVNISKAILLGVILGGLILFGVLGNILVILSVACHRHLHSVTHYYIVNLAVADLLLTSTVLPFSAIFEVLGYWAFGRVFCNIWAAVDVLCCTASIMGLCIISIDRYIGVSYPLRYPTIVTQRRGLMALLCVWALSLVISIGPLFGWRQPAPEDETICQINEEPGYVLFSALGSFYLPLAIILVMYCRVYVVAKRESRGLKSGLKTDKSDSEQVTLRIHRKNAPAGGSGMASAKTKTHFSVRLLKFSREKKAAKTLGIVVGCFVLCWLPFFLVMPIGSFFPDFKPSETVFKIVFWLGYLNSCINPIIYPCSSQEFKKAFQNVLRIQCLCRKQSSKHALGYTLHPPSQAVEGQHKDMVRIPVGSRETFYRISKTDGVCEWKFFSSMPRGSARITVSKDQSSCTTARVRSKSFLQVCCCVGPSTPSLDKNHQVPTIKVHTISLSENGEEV

Staphylococcus aureus = test: Antibacterial activity against Staphylococcus aureus MTCC 3160 by spectrophotometric method; assay type: functional
Outline: (§1)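 Serial broth dilution, 200 to 15.625 μg/mL, in nutrient broth, sonicated 10 min. Inoculum gave a starting density of 10^3–10^4 CFU/mL. Flasks were shaken at 200 rpm and 37 °C, and growth followed by the rise in absorbance at 600 nm. MIC is the lowest concentration inhibiting the organism. Controls: compound without inoculum, and inoculum without compound.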

Pseudomonas aeruginosa = test: Antibacterial activity against Pseudomonas aeruginosa MTCC 2581 by spectrophotometric method; assay type: functional; outline: as §1
Mus musculus [3] = test: Anticonvulsant activity in ip dosed maximal electroshock induced seizure mouse model assessed as suppression of hind limb tonic extension measured at 0.5 hrs post dose; assay type: functional; conditions: read-out: MED
Outline: (§2)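 Albino mice given the compound ip, suspended in 0.5% methyl cellulose–water, at 30, 100 and 300 mg/kg. Maximal electroshock by corneal electrodes: 50 mA, 60 Hz, 0.2 s. Abolition of hind limb tonic extension scored as protection. Value is the minimum dose active in half or more of the mice.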

Mus musculus [4] = test: Anticonvulsant activity in ip dosed maximal electroshock induced seizure mouse model assessed as suppression of hind limb tonic extension measured at 4 hrs post dose; assay type: functional; conditions: read-out: MED; outline: as §2
Klebsiella pneumoniae = test: Antibacterial activity against Klebsiella pneumoniae MTCC 7028 by spectrophotometric method; assay type: functional; outline: as §1
Escherichia coli = test: Antibacterial activity against Escherichia coli MTCC 443 by spectrophotometric method; assay type: functional; outline: as §1
CCRF-CEM = test: cells; conditions: Homo sapiens, 48 h
SR = test: Growth inhibition of human SR cells after 48 hrs by SRB assay; assay type: functional
[5] = Antioxidant activity assessed as DPPH free radical scavenging activity at 12.5 ppm after 30 mins in dark by spectrophotometric method relative to control; assay type: functional
Outline: (§3)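 DPPH (1,1-diphenyl-2-picrylhydrazyl) radical scavenging assay. The change in absorbance was read at 517 nm on a spectrophotometer. Activity is given as percent inhibition of the DPPH radical, calculated as (absorbance of control − absorbance of sample)/absorbance of control × 100.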

[6] = Antioxidant activity assessed as cupric ion reducing activity by measuring increase in absorbance at 100 ppm by CUPRAC assay; assay type: functional
Outline: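 CUPRAC assay. Sample solution was mixed with distilled water, at a pH close to 7. Reduction of Cu(II) to Cu(I) was followed as the increase in absorbance at 450 nm of the reaction mixture.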

[7] = Antioxidant activity assessed as DPPH free radical scavenging activity at 100 ppm after 30 mins in dark by spectrophotometric method relative to control; assay type: functional; outline: as §3
[8] = Antioxidant activity assessed as cupric ion reducing activity by measuring increase in absorbance at 12.5 ppm by CUPRAC assay; assay type: functional
Outline: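 CUPRAC: reduction of Cu(II) to Cu(I) followed by the increase in absorbance at 450 nm. Sample and distilled water were made up to 4 mL total, near pH 7. Compounds were tested at 12.5–100 ppm, with gallic acid and quercetin as standards.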

O=C(O)CC1=C(c2ccc(Cl)cc2)N=C(S)NC1c1ccc(Cl)cc1 (configuration not stated)
inhibition in vivo at 10 mg/kg (Rattus norvegicus): 25%

COCC1=C(C(=O)NCCCN2CCC(c3ccc(F)cc3)CC2)[C@@H](c2ccc(F)c(F)c2)NC(=O)N1
half-life [1]: 7 to 8 h

COCC1=C(C(=O)NCCCN2CCC(C#N)(c3ccc(C#N)cc3)CC2)[C@@H](c2ccc(F)c(F)c2)NC(=O)N1
Ki [2]: 0.16 nM

CCC(=O)C1=C(C)NC(=O)NC1c1cccc(OC)c1 (configuration not stated)
MIC (Staphylococcus aureus): 250 mg/L (≈ 911 µM)
MIC (Pseudomonas aeruginosa; read-out: MIC): 250 mg/L (≈ 911 µM)

O=C1NC(=O)C(c2ccccc2)(c2ccccc2)N1 [PHENYTOIN]
minimal effective dose (Mus musculus [3]): 30 mg/kg
minimal effective dose (Mus musculus [4]): 30 mg/kg

CC(=O)C1=C(C)NC(=O)NC1c1ccc(Cl)cc1 (configuration not stated)
MIC (Pseudomonas aeruginosa; read-out: MIC): 250 mg/L (≈ 944 µM)
MIC (Klebsiella pneumoniae): 31.2 to 62.5 mg/L (≈ 118 to 236 µM)

CCC(=O)C1=C(C)NC(=O)NC1c1cccc(Cl)c1 (configuration not stated)
MIC (Pseudomonas aeruginosa; read-out: MIC): 62.5 mg/L (≈ 224 µM)
MIC (Escherichia coli): 15.6 to 31.2 mg/L (≈ 56 to 112 µM)
MIC (Klebsiella pneumoniae): 31.2 to 62.5 mg/L (≈ 112 to 224 µM)

SC1=NC(n2nc(-c3ccccc3)nc2-c2ccccc2)=CC(c2ccc(-c3ccco3)cc2)N1 (configuration not stated)
minimal effective dose (Mus musculus [3]): 30 mg/kg
minimal effective dose (Mus musculus [4]): 300 mg/kg

NC(=O)N1c2ccccc2C=Cc2ccccc21 [CARBAMAZEPINE]
minimal effective dose (Mus musculus [4]): 100 mg/kg

O=c1/c(=C/c2ccc([N+](=O)[O-])o2)sc2n1C(c1ccc3c(c1)OCO3)C=C(c1cc(F)c(Cl)cc1Cl)N=2 (configuration not stated)
GI50 (CCRF-CEM): 3240 nM
GI50 (SR): 3340 nM

COCC1=C(C(=O)NCCCN2CCC(C#N)(c3ccc(F)cc3)CC2)[C@@H](c2ccc(F)cc2)NCN1
Ki [2]: 0.17 nM

SC1=NC(n2nc(-c3ccccc3)nc2-c2ccccc2)=CC(c2ccccc2Cl)N1 (configuration not stated)
minimal effective dose (Mus musculus [3]): 30 mg/kg
minimal effective dose (Mus musculus [4]): 300 mg/kg

Cc1ccc(C2=C(CC(=O)O)C(c3cccs3)NC(S)=N2)cc1 (configuration not stated)
inhibition in vivo at 10 mg/kg (Rattus norvegicus): 10%

O=c1c(O)c(-c2ccc(O)c(O)c2)oc2cc(O)cc(O)c12
Activity [5]: 55.3%
absorbance [6]: 1.2
Activity [7]: 82.3%

Cc1ccc(C2=C(CC(=O)O)C(c3ccc(Cl)cc3)NC(S)=N2)cc1 (configuration not stated)
inhibition in vivo at 10 mg/kg (Rattus norvegicus): 22%

O=C(O)CC1=C(c2ccccc2)N=C(S)NC1c1ccccc1 (configuration not stated)
inhibition in vivo at 10 mg/kg (Rattus norvegicus): 17%

SC1=NC(n2nc(-c3ccccc3)nc2-c2ccccc2)=CC(c2ccc(-c3ccccc3)cc2)N1 (configuration not stated)
minimal effective dose (Mus musculus [3]): 100 mg/kg
minimal effective dose (Mus musculus [4]): 300 mg/kg

O=C(O)c1cc(O)c(O)c(O)c1
Activity [5]: 62.4%
absorbance [6]: 1.4
Activity [7]: 92.4%

O=C(O)CC1=C(c2ccccc2)N=C(S)NC1c1ccc(Cl)cc1 (configuration not stated)
inhibition in vivo at 10 mg/kg (Rattus norvegicus): 30%

Oc1ccc(C2C=C(n3nc(-c4ccccc4)nc3-c3ccccc3)N=C(S)N2)cc1 (configuration not stated)
minimal effective dose (Mus musculus [3]): 30 mg/kg
minimal effective dose (Mus musculus [4]): 300 mg/kg

COc1ccc(C2NC(=O)NC(C)=C2C(C)=O)cc1 (configuration not stated)
MIC (Staphylococcus aureus): 62.5 to 125 mg/L (≈ 240 to 480 µM)
MIC (Pseudomonas aeruginosa; read-out: MIC): 250 mg/L (≈ 960 µM)
MIC (Klebsiella pneumoniae): 31.2 to 62.5 mg/L (≈ 120 to 240 µM)

COc1ccc(C2NC(=S)NC(c3ccc(C)cc3)=C2CC(=O)O)cc1 (configuration not stated)
inhibition in vivo at 10 mg/kg (Rattus norvegicus): 33%

CN(C)c1ccc(C2C=C(n3cc(-c4ccccc4)nc3-c3ccccc3)N=C(S)N2)cc1 (configuration not stated)
minimal effective dose (Mus musculus [3]): 100 mg/kg
minimal effective dose (Mus musculus [4]): 300 mg/kg

COc1ccc(C2C=C(n3cc(-c4ccccc4)nc3-c3ccccc3)N=C(S)N2)cc1 (configuration not stated)
minimal effective dose (Mus musculus [3]): 100 mg/kg
minimal effective dose (Mus musculus [4]): 300 mg/kg

COc1ccc(C2NC(S)=NC(c3ccccc3)=C2CC(=O)O)cc1 (configuration not stated)
inhibition in vivo at 10 mg/kg (Rattus norvegicus): 32%

COc1ccc(C2C=C(n3nc(-c4ccccc4)nc3-c3ccccc3)N=C(S)N2)c(OC)c1 (configuration not stated)
minimal effective dose (Mus musculus [3]): 30 mg/kg
minimal effective dose (Mus musculus [4]): 300 mg/kg

SC1=NC(n2nc(-c3ccccc3)nc2-c2ccccc2)=CC(c2ccc(Cl)cc2)N1 (configuration not stated)
minimal effective dose (Mus musculus [3]): 30 mg/kg
minimal effective dose (Mus musculus [4]): 300 mg/kg

SC1=NC(n2nc(-c3ccccc3)nc2-c2ccccc2)=CC(c2ccc(Br)cc2)N1 (configuration not stated)
minimal effective dose (Mus musculus [3]): 100 mg/kg
minimal effective dose (Mus musculus [4]): 300 mg/kg

O=C(O)CC1=C(c2ccc(Cl)cc2)N=C(S)NC1c1ccccc1 (configuration not stated)
inhibition in vivo at 10 mg/kg (Rattus norvegicus): 20%

Cc1ccc(C2=C(CC(=O)O)C(c3ccccc3)NC(S)=N2)cc1 (configuration not stated)
inhibition in vivo at 10 mg/kg (Rattus norvegicus): 28%

CC(=O)C1=C(C)NC(=O)NC1c1ccccc1 (configuration not stated)
MIC (Staphylococcus aureus): 62.5 to 125 mg/L (≈ 271 to 543 µM)
absorbance [6]: 0.87
MIC (Pseudomonas aeruginosa; read-out: MIC): 250 mg/L (≈ 1090 µM)
MIC (Escherichia coli): 15.6 to 31.2 mg/L (≈ 67.7 to 135 µM)
Activity [7]: 64.4%

CCC(=O)C1=C(C)NC(=O)NC1c1ccc([N+](=O)[O-])cc1 (configuration not stated)
MIC (Staphylococcus aureus): 62.5 to 125 mg/L (≈ 216 to 432 µM)
MIC (Pseudomonas aeruginosa): 15.6 to 31.2 mg/L (≈ 53.9 to 108 µM)

CC1=C(C(=O)NCCCN2CCC(c3ccc(F)c(F)c3)CC2)[C@@H](c2ccc(F)c(F)c2)NC(=O)N1C
Ki [2]: 0.18 to 0.39 nM

CC1=C(C(=O)NCCCN2CCC(c3ccc(F)cc3)CC2)[C@@H](c2ccc(F)c(F)c2)N(C)C(=O)N1C
Ki [2]: 0.14 nM

O=C(O)CC1=C(c2ccccc2)N=C(S)NC1c1cccs1 (configuration not stated)
inhibition in vivo at 10 mg/kg (Rattus norvegicus): 21%

O=[N+]([O-])c1cccc(C2C=C(n3cc(-c4ccccc4)nc3-c3ccccc3)N=C(S)N2)c1 (configuration not stated)
minimal effective dose (Mus musculus [3]): 30 mg/kg
minimal effective dose (Mus musculus [4]): 300 mg/kg

CCC(=O)C1=C(C)NC(=O)NC1c1ccc(OC)cc1 (configuration not stated)
absorbance [8]: 0.05
MIC (Staphylococcus aureus): 250 mg/L (≈ 911 µM)
MIC (Pseudomonas aeruginosa; read-out: MIC): 250 mg/L (≈ 911 µM)
MIC (Klebsiella pneumoniae): 31.2 to 62.5 mg/L (≈ 114 to 228 µM)

CCCCC1NC(=O)NC(C)=C1C(=O)CC (configuration not stated)
MIC (Staphylococcus aureus): 250 mg/L (≈ 1110 µM)
MIC (Pseudomonas aeruginosa; read-out: MIC): 250 mg/L (≈ 1110 µM)

O=C(O)CC1=C(c2ccc(Cl)cc2)NC(=S)NC1c1cccs1 (configuration not stated)
inhibition in vivo at 10 mg/kg (Rattus norvegicus): 16%

CCC(=O)C1=C(C)NC(=O)NC1c1cc(Cl)cc(Cl)c1 (configuration not stated)
Activity [5]: 17.3%
MIC (Pseudomonas aeruginosa): 15.6 to 31.2 mg/L (≈ 49.8 to 99.6 µM)
MIC (Escherichia coli): 15.6 to 31.2 mg/L (≈ 49.8 to 99.6 µM)
MIC (Klebsiella pneumoniae): 31.2 to 62.5 mg/L (≈ 99.8 to 200 µM)

CCC(=O)C1=C(C)NC(=O)NC1c1ccc(Cl)cc1 (configuration not stated)
MIC (Staphylococcus aureus): 62.5 to 125 mg/L (≈ 224 to 448 µM)
MIC (Pseudomonas aeruginosa): 15.6 to 31.2 mg/L (≈ 56 to 112 µM)
MIC (Escherichia coli): 15.6 to 31.2 mg/L (≈ 56 to 112 µM)
MIC (Klebsiella pneumoniae): 31.2 to 62.5 mg/L (≈ 112 to 224 µM)

CC(=O)C1=C(C)NC(=O)NC1c1ccc([N+](=O)[O-])cc1 (configuration not stated)
MIC (Klebsiella pneumoniae): 31.2 to 62.5 mg/L (≈ 114 to 227 µM)

COc1ccc(C2NC(S)=NC(c3ccc(Cl)cc3)=C2CC(=O)O)cc1 (configuration not stated)
inhibition in vivo at 10 mg/kg (Rattus norvegicus): 35%

CCC(=O)C1=C(C)NC(=O)NC1c1ccccc1 (configuration not stated)
MIC (Staphylococcus aureus): 62.5 to 125 mg/L (≈ 256 to 512 µM)
MIC (Pseudomonas aeruginosa): 15.6 to 31.2 mg/L (≈ 63.9 to 128 µM)
